From article PMC11413667 (Acta Pharmaceutica Sinica. B, 2024)

Key:
[1] = system: 4T1 cells; assay: MTT cytotoxicity; format: cell-based, mouse; details: increasing dosage, n = 4
How it was run: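 4T1 cells, cultured in DMEM with 10% FBS and 1% pen-strep at 37 °C, 5% CO2, were seeded overnight until adherent. They were then exposed to a concentration series of test compound. Light groups received 638 nm, 29.8 mW/cm2 for 12 min. Viability was measured by standard MTT relative to untreated cells, n = 4, mean ± SD.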

[2] = system: 4T1 cells; assay: Annexin V-FITC/PI flow cytometry; format: cell-based, mouse; details: upon light
How it was run: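 Mouse 4T1 cells, grown in DMEM with 10% FBS and 1% pen-strep at 37 °C, 5% CO2, were exposed to test compound at one fixed concentration for 6 h in the dark. Cells were then irradiated (638 nm, 29.8 mW/cm2, 15 min) or left unirradiated, and stained with Annexin V-FITC and PI for 15 min. Apoptotic and necrotic fractions were read by flow cytometry.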

[3] = system: 4T1 tumor; details: i.v., PT 20 mg/kg, PTI 25 mg/kg, 0.5-12 h

Compound	Cytotoxicity (MTT), ICG-001 alone [1]	Cells in apoptosis or necrosis state [2]	Tumor accumulation (fluorescence imaging) [3]
O=C1[C@H](Cc2ccc(O)cc2)N2C(=O)CCN(C(=O)NCc3ccccc3)[C@H]2CN1Cc1cccc2ccccc12 [ICG-001]	could hardly retard the cell expansion		
Palmitic-K(PpIX)-HAIYPRH [PT]		less than a quarter	weaker tumor accumulation than PTI
